# Rows were chosen to be rich in hits. Some 4.6% of all compounds tested hit in one or more screens of this group.
# OX1R antag-1: antagonists of human orexin 1 receptor (OX1R); OX1R-expressing cells, FRET antagonist read-out; Orexin/Hypocretin receptor type 1 (Homo sapiens), O43613; inhibition, % at 6.6 µM; actives 1.8% (n = 330,000); in the data active = inhibition mostly above about 38%, no sharp cut-off; inactive = mostly below about 40%;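 note: 0% = agonist challenge alone and 100% = reference antagonist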
# Target sequence (O43613 whole entry, looked up): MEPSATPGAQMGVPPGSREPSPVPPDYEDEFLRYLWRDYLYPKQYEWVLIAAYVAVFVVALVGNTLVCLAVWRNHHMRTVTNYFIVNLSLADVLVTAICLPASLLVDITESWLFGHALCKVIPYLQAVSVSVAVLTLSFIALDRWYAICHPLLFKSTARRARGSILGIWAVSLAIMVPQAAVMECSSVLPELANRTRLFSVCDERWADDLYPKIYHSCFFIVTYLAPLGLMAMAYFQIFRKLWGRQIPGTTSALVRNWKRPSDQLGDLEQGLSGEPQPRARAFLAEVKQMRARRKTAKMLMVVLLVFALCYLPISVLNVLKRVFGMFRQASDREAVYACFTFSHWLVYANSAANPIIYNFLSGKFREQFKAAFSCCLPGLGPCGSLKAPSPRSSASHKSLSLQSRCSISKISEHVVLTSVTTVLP
# CHO parental Ca: ATP-evoked calcium signal inhibitors, parental CHO, primary screen, counter-screen for OX1R antagonist project, cell-based, fluorescence, Fluo-8 calcium dye | parental CHO-K1, ATP-induced calcium, Fluo-8 fluorescence | actives 0.63% (n = 330,000) | inhibition, % at 5.6 µM | AID 463079, 2010;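 active = inhibition above that plate's mean sample inhibition plus 3 SD, cut at about 26% in these data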;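 note: 0% = ATP-challenged DMSO wells and 100% = DMSO wells without ATP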
#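 Test system: untransfected parental CHO cell line. Compound: one dose, 5.6 µM nominal. Detection: intracellular calcium via Fluo-8 no-wash fluorescent dye. Measure: % inhibition. Benchmarks: ATP-challenged DMSO wells low, unchallenged DMSO wells high.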
# TAAR1 agonist: human TAAR1 agonists, primary screen, Fluo-8 calcium fluorescence, CHO RD-HGA16 cells | Trace amine-associated receptor 1 (Homo sapiens), Q96RJ0 | vehicle wells 0%, saturating PEA agonist 100% | activation, % at 3 µM | actives 0.99% (n = 360,000) | AID 624467, 2012;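 active = activation above the mean activation of all test compounds in the run plus 3 SD, cut at about 38% in these data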
#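 Assay system – CHO-derived RD-HGA16 cells with stable Gα16 and human TAAR1 · Compound dosing – one-point dosing at 3 µM (nominal) · Incubation – 17-24 h seeding, 75 min 37 °C dye, 30 min RT · Measured by – kinetic Fluo-8 calcium fluorescence · Control set – DMSO vehicle as 0%, PEA at EC100 as 100% · Repeats – single well for each compound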
# GPR7 antagonist: GPR7 receptor antagonists, primary screen, cell-based, fluorescence, single concentration; Neuropeptides B/W receptor type 1 (Homo sapiens), P48145; GPR7-expressing cells, fluorescence antagonist assay; inhibition, % at 4.4 µM; actives 1.1% (n = 290,000); in the data active = inhibition above about 16%, passing the limit was not always enough;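 note: cells stimulated with the agonist NPW; 0% = agonist with vehicle and 100% = vehicle without agonist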
# Target sequence (P48145 whole entry, looked up): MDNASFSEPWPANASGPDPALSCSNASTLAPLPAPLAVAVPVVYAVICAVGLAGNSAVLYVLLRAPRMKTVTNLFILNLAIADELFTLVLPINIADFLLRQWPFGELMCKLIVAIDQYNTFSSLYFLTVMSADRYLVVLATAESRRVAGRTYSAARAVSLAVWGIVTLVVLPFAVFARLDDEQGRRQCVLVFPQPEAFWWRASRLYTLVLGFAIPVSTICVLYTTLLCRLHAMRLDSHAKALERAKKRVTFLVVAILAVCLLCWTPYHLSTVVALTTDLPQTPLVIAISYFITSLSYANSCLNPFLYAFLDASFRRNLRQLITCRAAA
# OX1R antag-2: OX1R (HCRTR1) antagonists, primary screen, fluorescence, CHO/OX1R cells, Fluo-8 calcium, orexin A | Orexin/Hypocretin receptor type 1 (Homo sapiens), O43613 | Fluo-8 calcium fluorescence | actives 0.43% (n = 330,000) | inhibition, % at 5 µM;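 active = inhibition above its plate's threshold, mean inhibition of all tested compounds on the plate plus 3 SD, cut at about 37% in these data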;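 note: 0% = orexin A challenge wells and 100% = SB-334867-A antagonist wells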
# TAAR1 antagonist: human TAAR1 antagonists, primary screen, Fluo-8 calcium fluorescence, CHO RD-HGA16 cells. Trace amine-associated receptor 1 (Homo sapiens), Q96RJ0. antagonist. inhibition, % at 3 µM. actives 1.5% (n = 360,000);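 active = inhibition above a per-plate cutoff, the mean inhibition of test compounds on that plate plus 3 SD, cut at about 49% in these data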;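 note: 0% = DMSO plus EC80 beta-PEA response and 100% = DMSO alone without agonist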
#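 Test system: RD-HGA16 CHO cells with stable hTAAR1 and Gα16 / Probe or stimulus: EC80 β-phenethylamine stimulus / Times: seeding 17-24 h prior, 75-min 37 °C, 30-min RT dye loading / Detection: Fluo-8 calcium-sensitive fluorescence / Read-out basis: % inhibition scaled between DMSO and EC80 PEA controls / Repeats: singlicate, one well per test compound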
# TAAR1 ag conf: human TAAR1 agonists, retest of hits, confirmation, Fluo-8 calcium fluorescence, CHO RD-HGA16 cells | scaled: DMSO 0%, maximal phenethylamine 100% | shares compounds with TAAR1 agonist | activation, % at 3 µM | actives 82% (n = 2,400);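 active = activation above a cutoff set at the run's mean compound activation plus 3 SD, cut at about 39% in these data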
# Ga16 ag counter: nonselective calcium mobilization agonists, CHO-Ga16 cells, counter-screen for hTAAR1 agonist project, cell-based, fluorescence, CHO-Ga16 parental line | actives 50% (n = 2,400) | activation, % at 3 µM | shares compounds with TAAR1 agonist | Fluo-8 calcium fluorescence; normalized to maximal ATP response, DMSO zero;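 active = activation above the run cutoff, the mean activation over all tested wells plus 3 SD, cut at about 12% in these data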;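 note: 0% = DMSO wells and 100% = maximal ATP response on the peak over basal ratio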
# TAAR1 desensitize: TAAR1 desensitization by agonist hits, confirmation, counter-screen for TAAR1 agonist project, cell-based, fluorescence, tachyphylaxis. inhibition, % at 3 µM. actives 46% (n = 2,400). AID 651951, 2012. CHO RD-HGA16 hTAAR1, Fluo-8 calcium, beta-PEA response inhibition. shares compounds with TAAR1 agonist;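 active = inhibition above the run cutoff, the mean inhibition of all test compounds plus 3 SD, cut at about 49% in these data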;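 note: beta-PEA stimulus applied at its EC80; loss of beta-PEA calcium signal after compound pretreatment read as receptor desensitization; 0% = DMSO with beta-PEA at EC80 and 100% = DMSO alone without agonist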
# Ga16 nonsel ant: inhibition of ATP-evoked calcium response in CHO-Ga16 cells, counter-screen for TAAR1 agonist project, cell-based, fluorescence. shares compounds with TAAR1 agonist. CHO-Ga16 ATP-induced calcium, Fluo-8 fluorescence. inhibition, % at 3 µM. actives 39% (n = 2,400);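 active = inhibition above the plate's mean compound inhibition plus 3 SD, computed per plate, cut at about 22% in these data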;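 note: 0% = EC80 ATP with DMSO and 100% = DMSO wells without ATP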
# Active calls of the source: *; . = no result shown.
SMILES,OX1R antag-1,CHO parental Ca,TAAR1 agonist,GPR7 antagonist,OX1R antag-2,TAAR1 antagonist,TAAR1 ag conf,Ga16 ag counter,TAAR1 desensitize,Ga16 nonsel ant
N/C(Cc1cccc2ccccc12)=N\OC(=O)Cc1cccs1,14.7,-6.7,60.6*,-7.5,-9.0,25.8,73.6*,0.6,24.1,2.5
COc1ccc(N/N=C/c2c(C(=O)O)ccc3ccccc23)cc1,29.6,-16.4,62.4*,3.1,-14.2,5.6,62.3*,13.3*,34.6,17.7
O=C(CSc1ccc(Cl)cc1)Nc1cccc(-c2nnc(-c3ccco3)o2)c1,9.8,-27.2,6.2,-13.6,-37.1,13.0,.,.,.,.
Cc1cc(C2=NNC(=NCCc3ccccc3)SC2)c(C)n1-c1c(C)n(C)n(-c2ccccc2)c1=O,-0.1,-3.1,70.4*,4.7,-26.1,21.3,92.6*,2.2,61.9*,2.4
CCn1c(SCc2nc3ccccc3c(=O)[nH]2)nnc1-c1cccnc1,-2.8,-1.0,7.8,-11.5,-2.9,2.1,.,.,.,.
CCc1nc2ccc(C(=O)NCCC(C)C)cn2c1N(CCN(C)C)CC1CC1,.,.,-0.1,.,.,-14.7,.,.,.,.
CC(C)N(C[C@@H]1CSCCS(=O)(=O)N1)C(C)C,.,.,0.5,.,.,12.8,.,.,.,.
CCc1ccc(OCCCC(=O)NCc2ccco2)cc1,8.1,-7.7,-1.3,0.0,-16.0,-17.4,.,.,.,.
CC1(c2ccccc2)NC(=O)N(CC(=O)N2CCc3ccccc32)C1=O (stereo not drawn),.,.,48.1*,.,.,-27.0,17.2,8.5,-0.7,9.2
COc1ccccc1CCNC(=O)C(=O)NCC1OCCN1S(=O)(=O)c1cccs1 (stereo not drawn),33.5,-5.8,71.6*,3.7,2.9,-4.5,73.9*,0.8,36.1,15.6
C/C=C/c1ccc2c(c1)O[C@H](CN(C)CC1CCOCC1)[C@@H](C)CN([C@H](C)CO)S2(=O)=O,.,.,1.5,.,.,-10.2,.,.,.,.
S=C(NCCc1cccc(Cl)c1)NC1CCCCC1,.,.,-0.4,3.1,.,17.3,.,.,.,.
COc1ccc(NC(=O)c2cc(Br)c(Br)s2)cn1,11.8,-22.0,71.0*,-2.8,-30.4,28.9,48.5*,42.1*,35.9,10.6
COc1ccc(CCNC(=O)C(=O)NCC2OCCN2S(=O)(=O)c2ccc(OC)cc2)cc1 (stereo not drawn),23.7,-9.4,5.9,4.4,-28.5,-0.7,.,.,.,.
CNc1nc(N)c([N+](=O)[O-])c(Nc2ccccc2OC)n1,44.3*,-47.8,56.0*,-29.0,-55.7,-8.4,79.6*,13.2*,20.7,4.0
O=C(CSc1cccc(C(F)(F)F)c1)Nc1nnc(C2CC2)s1,3.4,4.5,3.3,.,8.9,-24.2,.,.,.,.
O=C(Nc1ccccc1)c1cc(C2CCCCN2C(=O)c2ccc3c(c2)CCO3)on1 (stereo not drawn),.,.,1.8,.,.,-4.8,.,.,.,.
O=c1[nH]c(Sc2ccc([N+](=O)[O-])cc2[N+](=O)[O-])nc2ccccc12,68.9,-9.7,6.1,.,-1.4,-32.0,.,.,.,.
CCOC(=O)c1cncc(C#CCOC(=O)Nc2ccc(OC(F)(F)F)cc2)c1,9.6,-3.2,50.6*,-10.7,22.7,72.8*,49.2*,32.0*,81.2*,61.9*
Oc1cc(NCc2ccc(F)cc2)cc2cccnc12,21.4,-17.2,4.9,.,-20.2,-14.1,.,.,.,.
CCCCN(CCCC)c1ccc(C(=O)c2ccccc2C(=O)O)c(O)c1,17.9,94.0*,107.2*,7.8,78.1*,91.8*,37.6*,38.7*,63.9*,56.5*
COCCn1nnnc1C(c1ccc(O)c(OC)c1)N1CCc2ccccc2C1 (stereo not drawn),6.8,-7.8,86.1*,-2.7,-16.9,84.2*,103.3*,0.7,96.8*,8.8
CCOC(=O)[C@]12CCC=C1N(Cc1ccccc1)C(=O)[C@H](CC(=O)NCCc1ccccc1OC)C2,.,.,69.7*,.,.,52.3*,91.3*,-0.4,75.4*,-7.3
COc1ccc(C2/C=C\CN(C(=O)Nc3ccccc3)CC(=O)N2Cc2ccc(F)cc2)cc1 (stereo not drawn),20.3,-32.8,16.4,.,-24.8,7.2,.,.,.,.
O=C(O)CC(NC(=O)C1c2ccccc2Oc2ccccc21)c1ccc(OC2CCCC2)cc1 (stereo not drawn),20.4,-8.1,57.6*,11.7,-3.8,-12.1,82.9*,49.0*,12.1,0.5
SMILES,OX1R antag-1,CHO parental Ca,TAAR1 agonist,GPR7 antagonist,OX1R antag-2,TAAR1 antagonist,TAAR1 ag conf,Ga16 ag counter,TAAR1 desensitize,Ga16 nonsel ant
COc1ccc(/C=C2\Sc3ccc(C(=O)N4CCCC4)cc3N(C)C2=O)cc1OC,12.7,-22.0,.,-1.3,-16.6,.,.,.,.,.
Cc1nn(-c2ccccc2)c(Cl)c1C(=O)NCC(=O)O,2.6,-5.5,-0.6,-4.8,-0.7,10.4,.,.,.,.
c1ccc2c(-c3ccc(OCCN4CCCCC4)cc3)c(-c3ccsc3)sc2c1,1.7,-3.1,47.1*,.,10.0,43.8,49.1*,25.3*,50.7*,42.6*
O=C(NCCc1ccccc1)C(=O)NCC1OCCN1S(=O)(=O)c1cc(F)ccc1F (stereo not drawn),23.5,-14.7,51.7*,1.9,-13.9,42.7,69.0*,10.6,57.6*,33.8*
Cc1ccc2c(c1)[nH]c1c(=O)n(Cc3ccco3)cnc12,8.9,10.2,72.9*,-4.7,-3.7,27.8,101.0*,74.0*,89.3*,65.5*
O=S1(=O)N[C@@H](Cc2ccccc2)COc2cccc(NCCCN3CCOCC3)c21,.,.,1.1,.,.,1.7,.,.,.,.
Nc1nc(Nc2ccc(Cl)cc2)nc2ccccc12,19.5,-8.3,65.0*,12.4,-12.9,72.1*,83.9*,7.9,70.1*,5.0
CN(C)c1ccc(C(=O)NCC(c2cccs2)N2CCOCC2)cc1 (stereo not drawn),3.7,-11.1,0.2,.,4.3,-1.8,.,.,.,.

# From PubChem BioAssay
